# Experimental data published in ChEMBL document CHEMBL1132985, “Design and SAR of novel potassium channel openers targeted for urge urinary incontinence. 2. Selective and potent benzylamino cyclobutenediones” (J Med Chem, 2000).
# Key:
# Format in all cases: functional
# [1] = organism: Rattus norvegicus; assay: In vitro inhibitory concentration that relaxed KCL induced contraction in rat detrusor strip by 50%
# [2] = test system: Rattus norvegicus; assay: Compound was evaluated in vivo for the effective dose that cause a 50% reduction in frequency of spontaneous bladder contraction in the rat hypertrophied model after oral administration
# In short: (§1)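 Female Sprague-Dawley rats (190-210 g) given partial proximal urethral ligation (4-0 silk over 1 mm rod) under isoflurane; bladder catheter, cystometry in metabolic cages after overnight saline perfusion (2 mL/h), saline infusion 20 mL/h. Oral dosing in PEG-200 2 h after first cystometry, repeat ~1 h post-dose; % change in contraction frequency from pre-drug; ED50 from dose-response.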
# [3] = test system: Rattus norvegicus; assay: The percent change in BP was determined after oral administration of a dose of 10 mg/kg in rat hypertrophied model
# [4] = test system: Rattus norvegicus; assay: The percent change in the frequency of spontaneous bladder contractions after oral administration of a dose of 3 mg/kg in rat hypertrophic bladder model; in short: as §1
# [5] = test system: Rattus norvegicus; assay: Compound was evaluated in vivo for the effective dose that cause a 20% drop in MAP normotensive rat after oral administration
# [6] = Selectivity ratio of MAP ED20/bladder ED50
# In short: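 Ratio of oral MAP ED20 in normotensive rats to oral ED50 for 50% fall in spontaneous bladder contraction frequency in rat hypertrophied unstable-bladder model.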
IC50 [1],Structure (SMILES),further results
130 nM,CCC(C)(C)/N=c1\c(O)c(O)\c1=N/Cc1ccc(C#N)cc1Cl,
290 nM,Cc1cc(Br)cc(C)c1C/N=c1\c(O)c(O)\c1=N/C(C)(C)C,
220 nM,Cc1cc(Cl)cc(Cl)c1C/N=c1\c(O)c(O)\c1=N/C(C)(C)C,
1100 nM,CC(C)(C)/N=c1\c(O)c(O)\c1=N/Cc1c(Cl)cccc1Cl,
2000 nM,CCc1cc(C#N)ccc1C/N=c1\c(O)c(O)\c1=N/[C@H](C)C(C)(C)C,
340 nM,CC(/N=c1\c(O)c(O)\c1=N/Cc1ccc(Cl)cc1Cl)C(C)(C)C (stereo not drawn),
140 nM,CC(C)(C)/N=c1\c(O)c(O)\c1=N/Cc1ccc(C#N)cc1Cl,ED50 [2]: 3 mg/kg
240 nM,CCc1cc(C#N)ccc1C/N=c1\c(O)c(O)\c1=N/C(C)(C)C,
1200 nM,CCC(C)(C)/N=c1\c(O)c(O)\c1=N/Cc1c(C)cc(Br)cc1C,
1600 nM,CCC(C)(C)/N=c1\c(O)c(O)\c1=N/Cc1ccc(F)c(F)c1,
5600 nM,CCC(C)(C)/N=c1\c(O)c(O)\c1=N/Cc1ccc(SC)cc1,
3900 nM,CC(C)(C)/N=c1\c(O)c(O)\c1=N/Cc1cc(F)ccc1F,
200 nM,CCC(C)(C)/N=c1\c(O)c(O)\c1=N/Cc1c(C)cc(C)cc1Cl,
220 nM,CCC(C)(C)/N=c1\c(O)c(O)\c1=N/Cc1ccc(F)cc1F,
1500 nM,CCC(C)(C)/N=c1\c(O)c(O)\c1=N/Cc1ccc(F)cc1Cl,
1900 nM,Cc1cc(C#N)cc(Cl)c1C/N=c1\c(O)c(O)\c1=N/C(C)C(C)(C)C (stereo not drawn),
> 30000 nM,N#Cc1ccc(CNc2c(NCc3ccc(C#N)cc3)c(=O)c2=O)cc1,
750 nM,CCC(C)(C)/N=c1\c(O)c(O)\c1=N/Cc1cc(F)cc(F)c1,
6100 nM,CCc1cc(C/N=c2\c(O)c(O)\c2=N/C(C)(C)C)ccc1C#N,
3400 nM,CC(C)(C)/N=c1\c(O)c(O)\c1=N/Cc1ccccc1,
> 30000 nM,CCCC/N=c1\c(O)c(O)\c1=N/Cc1ccc(C#N)cc1,
> 30000 nM,CC(/N=c1\c(O)c(O)\c1=N/CCc1ccc(C#N)cc1)C(C)(C)C (stereo not drawn),
21900 nM,CCC/N=c1\c(O)c(O)\c1=N/Cc1ccc(C#N)cc1,
110 nM,CCc1cc(C#N)ccc1C/N=c1\c(O)c(O)\c1=N/C(C)(C)CC,
2100 nM,CC(C)(C)/N=c1\c(O)c(O)\c1=N/Cc1ccccc1F,

IC50 [1],Structure (SMILES),further results
1700 nM,CC(C)(C)/N=c1\c(O)c(O)\c1=N/Cc1ccc(Cl)cc1,
280 nM,CCC(C)(C)/N=c1\c(O)c(O)\c1=N/Cc1c(Cl)cccc1Cl,
4400 nM,CCC(C)(C)/N=c1\c(O)c(O)\c1=N/Cc1c(C)cccc1Cl,
> 30000 nM,CC(C)(C)/N=c1\c(O)c(O)\c1=N/CCc1ccc(C#N)cc1,
10200 nM,CC(C)C/N=c1\c(O)c(O)\c1=N/Cc1ccc(C#N)cc1,
12200 nM,CCCC(=O)N(Cc1ccc(C#N)cc1)c1c(NC(C)C(C)(C)C)c(=O)c1=O (stereo not drawn),ED50 [2]: 8 mg/kg
530 nM,CCC(C)(C)/N=c1\c(O)c(O)\c1=N/Cc1ccc(C)cc1C,
> 30000 nM,CCC(C)(C)/N=c1\c(O)c(O)\c1=N/Cc1cc(C)cc(C)c1,
7500 nM,CC(C)(C)/N=c1\c(O)c(O)\c1=N/Cc1c(F)cccc1F,
9400 nM,N#Cc1ccc(CNc2c(NC3CCCC3)c(=O)c2=O)cc1,
830 nM,CCC(C)(C)/N=c1\c(O)c(O)\c1=N/Cc1c(C)cccc1C,
3000 nM,CC(C)(C)/N=c1\c(O)c(O)\c1=N/Cc1ccncc1,
1400 nM,CC(C)(C)/N=c1\c(O)c(O)\c1=N/Cc1ccc(F)cc1Cl,
2600 nM,CC(C)(C)/N=c1\c(O)c(O)\c1=N/Cc1cccnc1,
1500 nM,CC(C)(C)/N=c1\c(O)c(O)\c1=N/Cc1ccc(F)cc1,
11500 nM,CC(C)(C)/N=c1\c(O)c(O)\c1=N/Cc1ccccn1,
210 nM,CCC(C)(C)/N=c1\c(O)c(O)\c1=N/Cc1ccc(Cl)cc1Cl,
270 nM,C[C@@H](/N=c1\c(O)c(O)\c1=N/Cc1ccc(C#N)cc1)C(C)(C)C,Change [3]: 7%; Change [4]: -69%
,CCc1cc(C#N)ccc1Nc1c(N[C@H](C)C(C)(C)C)c(=O)c1=O,ED20 [5]: 2.3 mg/kg; ED50 [2]: 0.13 mg/kg; Ratio [6]: 17.7
100 nM,CCC(C)(C)Nc1c(NCc2c(C)cc(Cl)cc2Cl)c(=O)c1=O,ED20 [5]: 100 mg/kg; ED50 [2]: 0.6 mg/kg; Change [3]: -7%; Change [4]: -82%; Ratio [6]: 166
4000 nM,CC[C@@H](C)/N=c1\c(O)c(O)\c1=N/Cc1ccc(C#N)cc1,
2200 nM,CC[C@H](C)/N=c1\c(O)c(O)\c1=N/Cc1ccc(C#N)cc1,
9800 nM,Cc1cc(Cl)cc(Cl)c1C/N=c1\c(O)c(O)\c1=N/C(C)C(C)(C)C (stereo not drawn),
> 30000 nM,N#Cc1ccc(CNc2c(N)c(=O)c2=O)cc1,
21300 nM,CC(C)(CO)/N=c1\c(O)c(O)\c1=N/Cc1ccc(C#N)cc1,

IC50 [1],Structure (SMILES),further results
180 nM,CC(/N=c1\c(O)c(O)\c1=N/Cc1ccc(C#N)cc1Cl)C(C)(C)C (stereo not drawn),
1100 nM,CCC(C)(C)/N=c1\c(O)c(O)\c1=N/Cc1ccc(C#N)cc1,
1300 nM,CC(C)(C)/N=c1\c(O)c(O)\c1=N/Cc1ccc(Cl)cc1Cl,
160 nM,CCC(C)(C)/N=c1\c(O)c(O)\c1=N/Cc1c(C)cc(C#N)cc1Cl,
270 nM,CC(C)(C)/N=c1\c(O)c(O)\c1=N/Cc1ccc(C#N)cc1,ED50 [2]: 3 mg/kg; Change [4]: -52%
> 30000 nM,CCC(C)(C)/N=c1\c(O)c(O)\c1=N/Cc1ccc(C)c(C)c1,
1300 nM,CCC(CC)/N=c1\c(O)c(O)\c1=N/Cc1ccc(C#N)cc1,
360 nM,CCC(C)(C)/N=c1\c(O)c(O)\c1=N/Cc1ccc(F)cc1,
870 nM,CCC(C)(C)/N=c1\c(O)c(O)\c1=N/Cc1ccc(F)c(Cl)c1,
2100 nM,CC(C)(C)/N=c1\c(O)c(O)\c1=N/Cc1ccc(F)cc1F,
6500 nM,CC(/N=c1\c(O)c(O)\c1=N/[C@H](C)C(C)(C)C)c1ccc(C#N)cc1 (stereo partly drawn),
11500 nM,CC(/N=c1/c(NC(=O)c2ccc(C#N)cc2)c(O)c1=O)C(C)(C)C (stereo not drawn),
> 30000 nM,CN(C)c1c(NCc2ccc(C#N)cc2)c(=O)c1=O,
270 nM,CCc1cc(Br)ccc1C/N=c1\c(O)c(O)\c1=N/C(C)(C)C,
14400 nM,N#Cc1ccc(CNc2c(NCC(F)(F)C(F)(F)F)c(=O)c2=O)cc1,
18300 nM,CN(c1c(NCc2ccc(C#N)cc2)c(=O)c1=O)C(C)(C)C,
,CCCC(=O)N(Cc1c(C)cc(Cl)cc1Cl)c1c(NC(C)(C)CC)c(=O)c1=O,ED50 [2]: 3.9 mg/kg
4800 nM,COc1ccc(C/N=c2\c(O)c(O)\c2=N/C(C)(C)C)cc1,
310 nM,CCC(C)(C)/N=c1\c(O)c(O)\c1=N/Cc1c(C)cc(C)cc1C,
14000 nM,CC(C)/N=c1\c(O)c(O)\c1=N/Cc1ccc(C#N)cc1,
> 30000 nM,C/N=c1\c(O)c(O)\c1=N/Cc1ccc(C#N)cc1,
2400 nM,CC(C)(C)/N=c1\c(O)c(O)\c1=N/Cc1cccc(F)c1,
630 nM,Cc1ccc(C/N=c2\c(O)c(O)\c2=N/C(C)(C)C)c(C)c1,
,CC1(C)Oc2ccc(OC(F)(F)F)cc2[C@@H](N2Cc3ccccc3C2=O)[C@@H]1O [CELIKALIM],ED20 [5]: 0.2 mg/kg; ED50 [2]: 0.3 mg/kg; Ratio [6]: 0.7
,C[C@](O)(C(=O)Nc1ccc(C(=O)c2ccccc2)cc1)C(F)(F)F [ZD-6169],ED50 [2]: 2.4 mg/kg; Ratio [6]: 2.9

Structure (SMILES),IC50 [1],further results
CC(C)(C)/N=c1\c(O)c(O)\c1=N/Cc1ccc(C#N)c(Cl)c1,1100 nM,
CCC(C)(C)/N=c1\c(O)c(O)\c1=N/Cc1ccc(C#N)c(Cl)c1,260 nM,
